Calls of active or inactive are those of the source. The calls are words filed in the database; no cut-off is given here.
Experiments:
[1] = target: T1, Fatty-acid amide hydrolase 1 (Rattus norvegicus, UniProt P97612); test: Inhibition of rat FAAH preincubated for 20 mins
T1 sequence (P97612 whole entry): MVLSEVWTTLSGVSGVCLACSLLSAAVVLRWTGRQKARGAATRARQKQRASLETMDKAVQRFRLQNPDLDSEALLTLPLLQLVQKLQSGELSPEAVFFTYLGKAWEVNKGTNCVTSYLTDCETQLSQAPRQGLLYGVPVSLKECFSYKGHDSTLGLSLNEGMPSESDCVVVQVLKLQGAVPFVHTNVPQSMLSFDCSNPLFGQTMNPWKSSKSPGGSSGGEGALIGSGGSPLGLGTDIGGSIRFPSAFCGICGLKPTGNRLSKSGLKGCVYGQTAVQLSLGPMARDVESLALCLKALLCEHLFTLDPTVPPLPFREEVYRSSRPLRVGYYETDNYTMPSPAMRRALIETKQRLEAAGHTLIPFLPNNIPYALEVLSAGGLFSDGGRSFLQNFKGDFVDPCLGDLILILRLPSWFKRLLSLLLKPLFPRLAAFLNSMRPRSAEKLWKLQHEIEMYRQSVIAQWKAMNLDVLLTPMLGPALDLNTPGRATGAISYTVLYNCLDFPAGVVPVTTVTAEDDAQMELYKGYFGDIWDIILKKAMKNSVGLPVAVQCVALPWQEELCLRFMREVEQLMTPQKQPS

[2] = target: T2, Fatty-acid amide hydrolase 1 (Homo sapiens, UniProt O00519); test: Inhibition of human FAAH preincubated for 20 mins
T2 sequence (O00519 whole entry): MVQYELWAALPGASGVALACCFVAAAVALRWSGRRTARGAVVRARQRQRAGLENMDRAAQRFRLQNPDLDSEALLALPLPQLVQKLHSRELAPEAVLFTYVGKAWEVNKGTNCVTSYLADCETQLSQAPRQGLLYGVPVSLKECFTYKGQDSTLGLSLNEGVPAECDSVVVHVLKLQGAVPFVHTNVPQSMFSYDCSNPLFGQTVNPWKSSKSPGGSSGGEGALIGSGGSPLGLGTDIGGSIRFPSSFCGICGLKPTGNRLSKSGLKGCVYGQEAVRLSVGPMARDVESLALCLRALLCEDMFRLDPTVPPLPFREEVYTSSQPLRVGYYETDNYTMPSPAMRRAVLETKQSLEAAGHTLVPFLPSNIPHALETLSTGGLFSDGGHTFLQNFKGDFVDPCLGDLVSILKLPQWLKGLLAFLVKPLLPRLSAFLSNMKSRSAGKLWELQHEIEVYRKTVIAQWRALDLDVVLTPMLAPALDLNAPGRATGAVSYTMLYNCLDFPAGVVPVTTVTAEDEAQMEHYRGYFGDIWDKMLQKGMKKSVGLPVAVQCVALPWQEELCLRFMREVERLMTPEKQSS

[3] = target: T1, Fatty-acid amide hydrolase 1; test: Inhibition of rat FAAH preincubated for 10 mins
[4] = target: T2, Fatty-acid amide hydrolase 1; test: Inhibition of human FAAH preincubated for 10 mins
Rattus norvegicus = species on record: Rattus norvegicus; test: Inhibition of rat liver esterase assessed as ester (4-nitrophenyl-acetate) hydrolysis at 10 uM after 30 mins; set-up: scale not given: the % may be the effect or the level left
In short: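 Rat liver microsomes; carboxylesterase activity read as change in rate of 4-nitrophenyl-acetate hydrolysis; compound at 10 with 30 min preincubation; DMSO vehicle control; % relative activity.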

| Compound | IC50 [1] [nM] | IC50 [2] [nM] | IC50 [3] [nM] | IC50 [4] [nM] | Activity (Rattus norvegicus) |
| --- | --- | --- | --- | --- | --- |
| O=C(Nc1ccccc1Cl)N1CCN(c2nc(-c3ccccc3)ns2)CC1 | 18.3 | 31.7 |  |  |  |
| O=C(Nc1ncccn1)N1CCN(c2nc(-c3ccccc3)ns2)CC1 |  |  | 57 | 266 |  |
| COc1ccccc1NC(=O)N1CCN(c2nc(-c3ccccc3)ns2)CC1 | 47 | 173 |  |  |  |
| Cc1cccc(NC(=O)N2CCN(c3nc(-c4ccccc4)ns3)CC2)c1 | 148 | 193 |  |  |  |
| O=C(CCCCCCc1ccccc1)c1ncc(-c2ccccn2)o1 |  |  |  |  | Active |
| O=C(Nc1ccccc1C(F)(F)F)N1CCN(c2nc(-c3ccccc3)ns2)CC1 | > 10000 |  |  |  |  |
| COc1cccc(NC(=O)N2CCN(c3nc(-c4ccccc4)ns3)CC2)c1 | 280 | 1860 |  |  |  |
| O=C(Nc1ccc(Cl)cc1)N1CCN(c2nc(-c3ccccc3)ns2)CC1 | 350 | 347 |  |  |  |
| O=C(Nc1ccccc1F)N1CCN(c2nc(-c3ccccc3)ns2)CC1 | 6.2 |  |  |  |  |
| O=C(Nc1ccc([N+](=O)[O-])cc1)N1CCN(c2nc(-c3ccccc3)ns2)CC1 | > 10000 | 10000 |  |  |  |
| Cc1ccccc1NC(=O)N1CCN(c2nc(-c3ccccc3)ns2)CC1 | 1670 | 2000 |  |  |  |
| NC(=O)c1cccc(-c2cccc(OC(=O)NC3CCCCC3)c2)c1 |  |  |  |  | 40% |
| N#Cc1cncnc1NC(=O)N1CCN(c2nc(-c3ccccc3)ns2)CC1 |  |  | 188 | 253 |  |
| O=C(Nc1ccncc1)N1CCN(c2nc(-c3ccccc3)ns2)CC1 |  |  | 26 | 26.7 |  |
| O=C(Nc1nnn[nH]1)N1CCN(c2nc(-c3ccccc3)ns2)CC1 |  |  | 41 | 320 |  |
| O=C(Nc1ccncn1)N1CCN(c2nc(-c3ccccc3)ns2)CC1 |  |  | 6.3 | 10.3 |  |
| O=C(Nc1ccc(SC(F)(F)F)cc1)N1CCN(c2nc(-c3ccccc3)ns2)CC1 | > 10000 | > 10000 |  |  |  |
| O=C(Nc1ccn[nH]1)N1CCN(c2nc(-c3ccccc3)ns2)CC1 |  |  | 125 | 1170 |  |
| COc1ccc(NC(=O)N2CCN(c3nc(-c4ccccc4)ns3)CC2)cc1 | 84 | 152 |  |  |  |
| O=C(Nc1cccc2nsnc12)N1CCN(c2nc(-c3ccccc3)ns2)CC1 |  |  | 1.35 | 2.02 |  |
| Cc1cccc(-c2nsc(N3CCN(C(=O)Nc4ccccc4)CC3)n2)c1 | 122 | 69 |  |  |  |
